Data on 26 compounds can be found in ChEMBL document CHEMBL4118046, “Chemistry of Renieramycins. 17. A New Generation of Renieramycins: Hydroquinone 5-O-Monoester Analogues of Renieramycin M as Potential Cytotoxic Agents against Non-Small-Cell Lung Cancer Cells” (J Nat Prod, 2017).

In assay [1] the test system is NCI-H460. As to the kind of experiment: Cytotoxicity against human NCI-H460 cells after 72 hrs by MTT assay. It is filed as functional, cell-based. As to conditions: NCI-H460, 72 h. The method, boiled down: (§1)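 Metastatic human NSCLC lines H292 and H460, obtained from ATCC, were tested for viability by MTT assay following a previously published protocol. Cisplatin and doxorubicin served as positive controls. IC50 values are reported.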
For orientation: Tetrazolium assays rely on reduction of a dye to a coloured formazan, in cell work by metabolically active cells.

In assay [2] the test system is NCI-H292. As to the kind of experiment: Cytotoxicity against human NCI-H292 cells after 72 hrs by MTT assay. It is filed as functional, cell-based. As to conditions: NCI-H292, 72 h. The method, boiled down: as §1

A word on the IC50: it is the midpoint of a concentration-inhibition curve. Read a low IC50 as greater potency in that assay. `COC1=C(C)C(=O)C2=C(C1=O)[C@@H]1[C@@H]3CC4=C(C(=O)C(OC)=C(C)C4=O)[C@H](CO)N3[C@@H](C#N)[C@@H](C2)N1C`: the figures for the IC50 in assay [1] and in assay [2] were 164 nM and 217 nM, respectively.

`C/C=C(/C)C(=O)OC[C@H]1c2c(O)c(OC)c(C)c(OC(=O)/C=C/c3ccc(F)cc3)c2C[C@H]2[C@H]3C4=C(C[C@H]([C@H](C#N)N12)N3C)C(=O)C(C)=C(OC)C4=O`: the IC50 in assay [1] is 17 nM; in assay [2], 63 nM.

As to `C/C=C(/C)C(=O)OC[C@H]1c2c(O)c(OC)c(C)c(OC=O)c2C[C@H]2[C@H]3C4=C(C[C@H]([C@H](C#N)N12)N3C)C(=O)C(C)=C(OC)C4=O`, the results for the IC50 in assay [1] and in assay [2] were 9.7 nM and 12 nM, respectively.

As to `C/C=C(/C)C(=O)OC[C@H]1c2c(O)c(OC)c(C)c(OC(=O)/C=C/c3cccnc3)c2C[C@H]2[C@H]3C4=C(C[C@H]([C@H](C#N)N12)N3C)C(=O)C(C)=C(OC)C4=O`, the half-inhibitory concentration (IC50) in assay [1] was 52 nM; in assay [2] it was 57 nM.

For `C/C=C(/C)C(=O)OC[C@H]1c2c(O)c(OC)c(C)c(O)c2C[C@H]2[C@H]3c4c(O)c(OC)c(C)c(O)c4C[C@H]([C@H](C#N)N12)N3C`, the IC50 in assay [1] turned out to be 1.1 nM; in assay [2], 1.7 nM.

Consider `C/C=C(/C)C(=O)OC[C@H]1c2c(O)c(OC)c(C)c(OC(=O)CCC)c2C[C@H]2[C@H]3C4=C(C[C@H]([C@H](C#N)N12)N3C)C(=O)C(C)=C(OC)C4=O`, for which the IC50 amounted to 5.6 nM in assay [1] and 6.7 nM in assay [2].

For `C/C=C(/C)C(=O)OC[C@H]1c2c(O)c(OC)c(C)c(OC(=O)c3ccc(Br)cc3)c2C[C@H]2[C@H]3C4=C(C[C@H]([C@H](C#N)N12)N3C)C(=O)C(C)=C(OC)C4=O`, the IC50 came to 14 nM in assay [1] and 21 nM in assay [2].

Consider `C/C=C(/C)C(=O)OC[C@H]1c2c(O)c(OC)c(C)c(OC(=O)c3ccc4ncccc4c3)c2C[C@H]2[C@H]3C4=C(C[C@H]([C@H](C#N)N12)N3C)C(=O)C(C)=C(OC)C4=O`, for which the figures for the IC50 in assay [1] and in assay [2] were 45 nM and 54 nM, respectively.

As to `C/C=C(/C)C(=O)OC[C@H]1c2c(O)c(OC)c(C)c(OC(=O)CNC(=O)OC(C)(C)C)c2C[C@H]2[C@H]3C4=C(C[C@H]([C@H](C#N)N12)N3C)C(=O)C(C)=C(OC)C4=O`, the figures for the IC50 in assay [1] and in assay [2] were 6 nM and 10 nM, respectively.

Take `C/C=C(/C)C(=O)OC[C@H]1c2c(O)c(OC)c(C)c(OC(=O)/C=C/c3ccccc3)c2C[C@H]2[C@H]3C4=C(C[C@H]([C@H](C#N)N12)N3C)C(=O)C(C)=C(OC)C4=O`: the figures for the IC50 in assay [1] and in assay [2] were 11 nM and 12 nM, respectively.

Consider `C/C=C(/C)C(=O)OC[C@H]1c2c(O)c(OC)c(C)c(OC(=O)c3cccnc3)c2C[C@H]2[C@H]3C4=C(C[C@H]([C@H](C#N)N12)N3C)C(=O)C(C)=C(OC)C4=O`, for which the results for the IC50 in assay [1] and in assay [2] were 20 nM and 59 nM, respectively.

`C/C=C(/C)C(=O)OC[C@H]1c2c(c(O)c(C)c3c2OCO3)C[C@H]2[C@H]3C4=C(C[C@H]([C@H](C#N)N12)N3C)C(=O)C(C)=C(OC)C4=O`: the IC50 in assay [1] was determined as 36 nM; in assay [2], 61 nM.

With `C/C=C(/C)C(=O)OC[C@H]1c2c(c(OC(C)=O)c(C)c(OC)c2OC(C)=O)C[C@H]2[C@H]3C4=C(C[C@H]([C@H](C#N)N12)N3C)C(=O)C(C)=C(OC)C4=O`, the values for the IC50 in assay [1] and in assay [2] were 25 nM and 28 nM, respectively.

Take `C/C=C(/C)C(=O)OC[C@H]1c2c(O)c(OC)c(C)c(OC(=O)[C@H](C)NC(=O)OC(C)(C)C)c2C[C@H]2[C@H]3C4=C(C[C@H]([C@H](C#N)N12)N3C)C(=O)C(C)=C(OC)C4=O`: the results for the half-maximal inhibitory concentration (IC50) in assay [1] and in assay [2] were 16 nM and 24 nM, respectively.

Consider `C/C=C(/C)C(=O)OC[C@H]1c2c(O)c(OC)c(C)c(OC(=O)CCCC)c2C[C@H]2[C@H]3C4=C(C[C@H]([C@H](C#N)N12)N3C)C(=O)C(C)=C(OC)C4=O`, for which the IC50 in assay [1] amounted to 26 nM; in assay [2], 36 nM.

Consider `C/C=C(/C)C(=O)OC[C@H]1c2c(O)c(OC)c(C)c(OC(=O)c3cnc4ccccc4c3)c2C[C@H]2[C@H]3C4=C(C[C@H]([C@H](C#N)N12)N3C)C(=O)C(C)=C(OC)C4=O`, for which the IC50 came out at 22 nM in assay [1] and 111 nM in assay [2].

On to `C/C=C(/C)C(=O)OC[C@H]1c2c(O)c(OC)c(C)c(OC(=O)OC)c2C[C@H]2[C@H]3C4=C(C[C@H]([C@H](C#N)N12)N3C)C(=O)C(C)=C(OC)C4=O`, for which the IC50 in assay [1] is 14 nM; in assay [2] it was 11 nM.

As to `C/C=C(/C)C(=O)OC[C@H]1c2c(O)c(OC)c(C)c(OC(=O)c3ccc(-c4ccccc4)cc3)c2C[C@H]2[C@H]3C4=C(C[C@H]([C@H](C#N)N12)N3C)C(=O)C(C)=C(OC)C4=O`, the IC50 came to 54 nM in assay [1] and 71 nM in assay [2].

For the compound `COc1cc2c(cc1O)CCN[C@]21CS[C@@H]2c3c(OC(C)=O)c(C)c4c(c3[C@H](COC1=O)N1[C@@H]2[C@H]2c3c(cc(C)c(OC)c3O)C[C@H]([C@@H]1C#N)N2C)OCO4`, the IC50 in assay [1] came out at 1.2 nM; in assay [2] it was 1.6 nM.

Consider `C/C=C(/C)C(=O)OC[C@H]1c2c(O)c(OC)c(C)c(OC(=O)c3ccncc3)c2C[C@H]2[C@H]3C4=C(C[C@H]([C@H](C#N)N12)N3C)C(=O)C(C)=C(OC)C4=O`, for which the results for the IC50 in assay [1] and in assay [2] were 11 nM and 20 nM, respectively.

Turning to `C/C=C(/C)C(=O)OC[C@H]1c2c(O)c(OC)c(C)c(OC(=O)CC)c2C[C@H]2[C@H]3C4=C(C[C@H]([C@H](C#N)N12)N3C)C(=O)C(C)=C(OC)C4=O`, the IC50 in assay [1] is 5.1 nM; in assay [2], 2.3 nM.

For the compound `C/C=C(/C)C(=O)OC[C@H]1c2c(O)c(OC)c(C)c(OC(C)=O)c2C[C@H]2[C@H]3C4=C(C[C@H]([C@H](C#N)N12)N3C)C(=O)C(C)=C(OC)C4=O`, the IC50 in assay [1] worked out at 3.6 nM; in assay [2], 3 nM.

With `C/C=C(/C)C(=O)OC[C@H]1c2c(O)c(OC)c(C)c(OC(=O)CCCCC)c2C[C@H]2[C@H]3C4=C(C[C@H]([C@H](C#N)N12)N3C)C(=O)C(C)=C(OC)C4=O`, the results for the IC50 in assay [1] and in assay [2] were 15 nM and 16 nM, respectively.

On to `C/C=C(/C)C(=O)OC[C@H]1c2c(O)c(OC)c(C)c(OC(=O)c3ccccn3)c2C[C@H]2[C@H]3C4=C(C[C@H]([C@H](C#N)N12)N3C)C(=O)C(C)=C(OC)C4=O`, for which the IC50 in assay [1] was determined as 26 nM; in assay [2] it was 103 nM.

For `COc1cccc2c1C(=O)c1c(O)c3c(c(O)c1C2=O)C[C@@](O)(C(=O)CO)C[C@@H]3O[C@H]1C[C@H](N)[C@H](O)[C@H](C)O1` [DOXORUBICIN], the IC50 in assay [1] was determined as 34 nM; in assay [2] it was 351 nM.

As to `C/C=C(/C)C(=O)OC[C@H]1C2=C(C[C@H]3[C@H]4C5=C(C[C@@H]([C@H](C#N)N13)N4C)C(=O)C(C)=C(OC)C5=O)C(=O)C(C)=C(OC)C2=O` [RENIERAMYCIN M], the IC50 in assay [1] turned out to be 6.5 nM; in assay [2] it was 24 nM.
